Test results: ChEMBL document CHEMBL1124368 (J Med Chem, 1989)

Tests used:
Mus musculus [1] = assay: Tumor volume in 24 days after tumor implantation at a dose of 6.25 mg/kg/day; assay type: functional
Method in brief: (§1)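 10⁶ M5076 reticulum cell sarcoma cells were injected im into the left leg of female BDF₁ mice, five per group, on day 0. Compound in 10–20% DMSO/arachis oil was dosed ip daily on days 1–17. Tumor volumes (mm³) were recorded on days 12, 16, 20 and 24 after implantation, with NM marking a tumor that could not be measured.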

Mus musculus [2] = assay: Ratio of tumor volume of test(T) animals compared to control(C) animals x 100 T/C(%)] at a dose of 12.50 mg/kg/day; assay type: functional
Method in brief: (§2)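 M5076 reticulum cell sarcoma: 10⁶ cells implanted im into the left leg of female BDF₁ mice (groups of five) on day 0. Treatment was ip, daily on days 1–17, in 10–20% DMSO in arachis oil. T/C% is treated tumor volume over control tumor volume × 100.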

Mus musculus [3] = assay: Tumor volume in 20 days after tumor implantation at a dose of 12.5 mg/kg/day of compound; assay type: functional; method in brief: as §1
Mus musculus [4] = assay: Ratio of tumor volume of test (T) animals compared to control (C) animals x 100 T/C(%)] at a dose of 50 mg/kg/day of compound; assay type: functional; method in brief: as §2
Mus musculus [5] = assay: Tumor volume in 20 days after tumor implantation at a dose of 3.125 mg/kg/day; assay type: functional; method in brief: as §1
Mus musculus [6] = assay: Ratio of tumor volume of test(T) animals compared to control(C) animals x 100 T/C(%)] at a dose of 3.125 mg/kg/day; assay type: functional; method in brief: as §2
Mus musculus [7] = assay: (§3) Mean of weight gain from day 0 to day 24 at a dose of 3.125 mg/kg/day of compound; assay type: functional; design: unit not given here
Method in brief: (§4)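 M5076 reticulum cell sarcoma: 10⁶ cells implanted im into the left leg of female BDF₁ mice (groups of five) on day 0. Drug in 10–20% DMSO in arachis oil was given ip daily on days 1–17. Weight change is the mean weight gain from day 0 to day 24.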

Mus musculus [8] = assay: Mean of weight gain from day 0 to day 24 at a dose of 6.25 mg/kg/day; assay type: functional; design: unit not given here; method in brief: as §4
Mus musculus [9] = assay: Tumor volume in 20 days after tumor implantation at a dose of 6.25 mg/kg/day of compound; assay type: functional; method in brief: as §1
Mus musculus [10] = assay: Ratio of tumor volume of test(T) animals compared to control(C) animals x 100 T/C(%)] at a dose of 6.25 mg/kg/day; assay type: functional; method in brief: as §2
Mus musculus [11] = assay: Tumor volume in 24 days after tumor implantation at a dose of 3.125 mg/kg/day; assay type: functional; method in brief: as §1
Mus musculus [12] = assay: Tumor volume in 16 days after tumor implantation at a dose of 6.25 mg/kg/day of compound; assay type: functional; method in brief: as §1
Mus musculus [13] = assay: Tumor volume in 24 days after tumor implantation at a dose of 12.5 mg/kg/day; assay type: functional; method in brief: as §1
Mus musculus [14] = assay: Tumor volume in 12 days after tumor implantation at a dose of 3.125 mg/kg/day of compound; assay type: functional; method in brief: as §1
Mus musculus [15] = assay: Mean of weight gain from day 0 to day 24 at a dose of 50 mg/kg/day of compound; assay type: functional; method in brief: as §4
Mus musculus [16] = assay: Mean of weight gain from day 0 to day 24 at a dose of 25 mg/kg/day of compound; assay type: functional; design: unit not given here; method in brief: as §4
Mus musculus [17] = assay: Ratio of tumor volume of test(T) animals compared to control(C) animals x 100 T/C(%)] at a dose of 25 mg/kg/day; assay type: functional; method in brief: as §2
Mus musculus [18] = assay: Tumor volume in 16 days after tumor implantation at a dose of 3.125 mg/kg/day of compound; assay type: functional; method in brief: as §1
Mus musculus [19] = assay: Mean of weight gain from day 0 to day 24 at a dose of 12.5 mg/kg/day of compound; assay type: functional; design: unit not given here; method in brief: as §4
Mus musculus [20] = assay: Tumor volume in 20 days after tumor implantation at a dose of 25 mg/kg/day of compound; assay type: functional; method in brief: as §1
Mus musculus [21] = assay: Tumor volume in 16 days after tumor implantation at a dose of 25 mg/kg/day of compound; assay type: functional; method in brief: as §1
Mus musculus [22] = assay: Tumor volume in 16 days after tumor implantation at a dose of 12.5 mg/kg/day of compound; assay type: functional; method in brief: as §1
Mus musculus [23] = assay: Tumor volume in 24 days after tumor implantation at a dose of 25 mg/kg/day of compound; assay type: functional; method in brief: as §1
Mus musculus [24] = assay: Mean of weight gain from day 0 to day 24 in the mice at a dose of 50 mg/kg/day of compound; assay type: functional; method in brief: as §4
Mus musculus [25] = assay: Tumor volume in 12 days after tumor implantation at a dose of 12.5 mg/kg/day of compound; assay type: functional; method in brief: as §1
Mus musculus [26] = assay: Tumor volume in 12 days after tumor implantation at a dose of 6.25 mg/kg/day of compound; assay type: functional; method in brief: as §1
Mus musculus [27] = assay: Tumor volume in 24 days after tumor implantation at a dose of 50 mg/kg/day of compound; assay type: functional; method in brief: as §1
Mus musculus [28] = assay: Tumor volume in 20 days after tumor implantation at a dose of 3.125 mg/kg/day of compound; assay type: functional; method in brief: as §1
Mus musculus [29] = assay: Ratio of tumor volume of test(T) animals compared to control(C) animals x 100T/C(%)] at a dose of 3.125 mg/kg/day of compound; assay type: organism-based; details: in vivo; method in brief: as §2
Mus musculus [30] = assay: Tumor volume in 24 days after tumor implantation at a dose of 3.125 mg/kg/day of compound; assay type: functional; method in brief: as §1
Mus musculus [31] = assay: as §3; assay type: functional; method in brief: as §4

Row | Structure (SMILES) | Tumor volume (Mus musculus [1]) | Antitumor activity (Mus musculus [2]) | Tumor volume (Mus musculus [3]) | Antitumor activity (Mus musculus [4]) | Tumor volume (Mus musculus [5]) | Antitumor activity (Mus musculus [6]) | Weight change (Mus musculus [7]) | Weight change (Mus musculus [8]) | Tumor volume (Mus musculus [9]) | Antitumor activity (Mus musculus [10]) | Tumor volume (Mus musculus [11]) | Tumor volume (Mus musculus [12]) | Tumor volume (Mus musculus [13]) | Tumor volume (Mus musculus [14]) | Weight change (Mus musculus [16]) | Antitumor activity (Mus musculus [17]) | Tumor volume (Mus musculus [18]) | Weight change (Mus musculus [19]) | Tumor volume (Mus musculus [22]) | Tumor volume (Mus musculus [23]) | also measured
1 | CCc1nc(N)nc(N)c1-c1ccc(NCc2ccc(Cl)c(Cl)c2)c([N+](=O)[O-])c1 | 851 mm**3 | 16% | 216 mm**3 | <8% | 858 mm**3 | 48% | 3.6 | 3.5 | 385 mm**3 | 36% | 1173 mm**3 | 256 mm**3 | 395 mm**3 | 216 mm**3 | 2.7 | <8% | 498 mm**3 | 3 |  |  | Weight change (Mus musculus [15]): 2.9
2 | CCc1nc(N)nc(N)c1-c1ccc(NCc2ccc(C)cc2)c([N+](=O)[O-])c1 | 1099 mm**3 | 24% | 385 mm**3 |  | 1581 mm**3 | 76% | 3 | 2.1 | 704 mm**3 | 44% | 1881 mm**3 | 270 mm**3 | 641 mm**3 |  | 2.4 | 20% | 596 mm**3 | 2.4 | 198 mm**3 | 514 mm**3 | Tumor volume (Mus musculus [20]): 426 mm**3; Tumor volume (Mus musculus [21]): 180 mm**3
3 | CCCCNc1ccc(-c2c(N)nc(N)nc2CC)cc1[N+](=O)[O-] | 1920 mm**3 | 41% | 496 mm**3 | 15% | 1176 mm**3 | 78% | 8.2 | 5.4 | 913 mm**3 | 70% | 2143 mm**3 | 438 mm**3 | 1061 mm**3 | 271 mm**3 | 3.7 | 22% | 622 mm**3 | 3.6 | 283 mm**3 | 638 mm**3 | Weight change (Mus musculus [24]): 2.7; Tumor volume (Mus musculus [25]): 180 mm**3; Tumor volume (Mus musculus [26]): 212 mm**3; Tumor volume (Mus musculus [27]): 368 mm**3
4 | CN(Cc1cnc2nc(N)nc(N)c2n1)c1ccc(C(=O)N[C@@H](CCC(=O)O)C(=O)O)cc1 [METHOTREXATE] |  |  |  |  |  |  |  |  |  |  |  | 389 mm**3 |  | 411 mm**3 |  |  | 987 mm**3 |  |  |  | Tumor volume (Mus musculus [28]): 1914 mm**3; Tumor volume (Mus musculus [26]): 347 mm**3; T/C (Mus musculus [29]): 92%; Tumor volume (Mus musculus [30]): 2270 mm**3; Weight change (Mus musculus [31]): 3.9
